Source: PubChem (The Scripps Research Institute Molecular Screening Center)
M1 antag: blocks human M1 muscarinic receptor | hit rate 1.3% among 360,000 | CHO-K1 hM1, Fluo-8 calcium fluorescence, ACh EC80 antagonist | inhibition, % at 3 µM;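 active = percent inhibition above its own plate's cutoff, namely the mean of that plate's compound wells plus 3 SD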;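 note: peak over basal fluorescence ratio during 140 s after agonist addition; 0% = ACh EC80 plus DMSO and 100% = DMSO alone without agonist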
CHRM1 PAM: positive allosteric modulators of human M1 muscarinic receptor. P11229. activation, % at 3 µM. CHO-K1 hM1, Fluo-8 calcium fluorescence, ACh EC20; 0% = ACh EC20, 100% = maximal ACh. hit rate 0.088% among 360,000; in the data active = activation above about 19%, passing the limit was not always enough
m5-HT2A agonist: activates the mouse 5-HT2A serotonin receptor; CHO-K1 mHTR2A beta-arrestin complementation, luminescence; percent of 30 µM serotonin response; P35363; hit rate 0.66% among 360,000; activation, % at 7.6 µM;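 active = activation above a run cutoff, the mean activation of all tested compounds plus 3 SD, cut at about 14% in these data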;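 note: 0% = plate median of compound wells and 100% = 30 µM serotonin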
Target sequence (P35363 whole entry, looked up): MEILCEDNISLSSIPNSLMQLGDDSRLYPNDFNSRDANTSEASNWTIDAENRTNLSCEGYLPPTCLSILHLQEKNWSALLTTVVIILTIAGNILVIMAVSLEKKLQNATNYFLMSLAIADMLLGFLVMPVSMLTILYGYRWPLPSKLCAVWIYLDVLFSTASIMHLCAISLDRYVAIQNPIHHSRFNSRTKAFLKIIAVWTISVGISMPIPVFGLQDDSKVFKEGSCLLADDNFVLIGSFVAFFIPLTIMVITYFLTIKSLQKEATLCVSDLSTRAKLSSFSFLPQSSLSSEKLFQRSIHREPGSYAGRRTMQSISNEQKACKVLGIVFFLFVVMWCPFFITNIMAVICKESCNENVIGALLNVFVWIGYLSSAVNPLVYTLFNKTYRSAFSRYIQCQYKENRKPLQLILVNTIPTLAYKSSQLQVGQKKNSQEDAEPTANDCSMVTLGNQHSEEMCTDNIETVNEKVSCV
TAAR1 antag: antagonists of human TAAR1 | hit rate 1.5% among 360,000 | Q96RJ0 | CHO RD-HGA16 TAAR1, Fluo-8 calcium fluorescence, antagonist | inhibition, % at 3 µM | AID 624466;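 active = inhibition above a per-plate cutoff, the mean inhibition of test compounds on that plate plus 3 SD, cut at about 49% in these data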;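 note: 0% = DMSO plus EC80 beta-PEA response and 100% = DMSO alone without agonist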
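System: RD-HGA16 CHO cells with stable hTAAR1 and Gα16 | Probe or stimulus: EC80 β-phenethylamine stimulus | Dosing: 3 µM, single point | Times: Dye loading 75 min at 37 °C, then 30 min room temperature | Measured by: Fluo-8 calcium-sensitive fluorescence | Read-out basis: % inhibition of agonist calcium response | Replicates: n of 1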
TAAR1 agonist: agonists of human TAAR1; Q96RJ0; CHO RD-HGA16 TAAR1, Fluo-8 calcium fluorescence; vehicle wells 0%, saturating PEA agonist 100%; activation, % at 3 µM; hit rate 0.99% among 360,000; AID 624467;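 active = activation above the mean activation of all test compounds in the run plus 3 SD, cut at about 38% in these data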
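test system = CHO RD-HGA16 cells carrying human TAAR1 plus Gα16 | schedule = 17-24 h seeding, 75 min 37 °C dye, 30 min RT | compound dosing = 3 µM single concentration | control set = DMSO and PEA EC100 | replicates = n 1 | signal = Fluo-8 fluorescence, 5 s baseline then 140 s kinetic read | measure = percent activation vs PEA EC100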
M1 ag: human M1 muscarinic receptor agonism. P11229. CHO-K1 hM1, Fluo-8 calcium fluorescence, agonist mode; 0% DMSO, 100% acetylcholine EC100. hit rate 0.33% among 360,000. activation, % at 3 µM;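 active = activation above the run's mean compound activation plus 3 SD, cut at about 16% in these data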;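 note: peak over basal fluorescence ratio within a 140 s kinetic read after compound addition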
TAAR1 nonsel count: nonselective antagonism, TAAR1 counter-screen | shares compounds with TAAR1 antag | counterscreen cell line, calcium fluorescence, antagonist mode | inhibition, % at 3 µM | hit rate 77% among 2,400; in the data active = inhibition above about 22%;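 note: CHO-Ga16 host cells stimulated with ATP at an EC80 level; 0% = agonist EC80 plus vehicle and 100% = vehicle without agonist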
TAAR1 ant conf: confirmation of human TAAR1 antagonists; shares compounds with TAAR1 antag; inhibition, % at 3 µM; hit rate 40% among 2,400; TAAR1-expressing cells, fluorescence antagonist read-out; in the data active = inhibition above about 49%;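 note: CHO-Ga16 host cells challenged with agonist PEA near its EC80; 0% = agonist at EC80 plus vehicle and 100% = vehicle with no agonist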
Ga16 nonsel ag: nonselective Ga16 agonist in TAAR1 antagonist counter-screen; shares compounds with TAAR1 antag; hit rate 18% among 2,400; activation, % at 3 µM; Ga16-expressing cells, calcium fluorescence, agonist counterscreen; in the data active = activation above about 12%;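 note: 0% = vehicle wells and 100% = saturating stimulus response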
TAAR1 ag counter: activates human TAAR1 in antagonist counter-screen; activation, % at 3 µM; hTAAR1 cell line, fluorescence activation, agonist mode; shares compounds with TAAR1 antag; hit rate 2% among 2,400; in the data active = activation above about 37%;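 note: CHO cells stably expressing TAAR1 with calcium dye readout; 0% = DMSO vehicle and 100% = full agonist response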
An asterisk follows results filed as active; x = no result shown. The list is not random: actives were taken first. Their share in the collection is about 3.9%.

SMILES	M1 antag	CHRM1 PAM	m5-HT2A agonist	TAAR1 antag	TAAR1 agonist	M1 ag	TAAR1 nonsel count	TAAR1 ant conf	Ga16 nonsel ag	TAAR1 ag counter
CC(C)NC(=O)c1cc(C2CCCCN2S(=O)(=O)c2ccc(C#N)cc2)on1 (configuration not stated)	-7	0	1	-13	4	-8	x	x	x	x
CCN(CCNC(=O)c1ccc(C#N)cc1)c1cccc(C)c1	-14	14	-2	x	x	-10	x	x	x	x
CC(=O)Nc1ccc(CNc2nc3cc(-c4ccc(F)cc4)sc3c(=O)n2C)cc1	0	-2	-1	27	13	-1	x	x	x	x
CCN(CC)C(=O)Cn1cc(C(=O)C(=O)Nc2ccc3c(c2)OCCO3)c2ccccc21	3	-2	-12	11	6	0	x	x	x	x
CCNC(=S)N1CCN(c2nc(-c3cccc(OC)c3)cs2)CC1	-15	15	-4	48	11	3	x	x	x	x
O=C(Nc1ccc(N2CCOCC2)c(Cl)c1)c1ccc(F)cc1	14	-8	4	63*	14	-1	18	29	10	8
COC(=O)c1ccccc1S(=O)(=O)NNC(=O)c1nn(C)c(=O)c2ccccc12	-9	1	-4	2	4	-1	x	x	x	x
O=C(CCC(=O)Nc1ccc(Br)cc1)N/N=C/c1ccc(F)cc1	-3	3	-3	5	18	-4	x	x	x	x
N=c1c2c(ncn1Cc1ccco1)Oc1c(ccc3ccccc13)C2c1ccccc1 (configuration not stated)	4	-15	3	58*	0	-7	14	14	6	35
Cc1ccc(NC(=O)c2onc(C)c2Cl)cc1	-17	11	-1	-17	-1	-1	x	x	x	x
CC(C)CN(CC(C)C)S(=O)(=O)N1CCC(C(=O)NCCc2ccc(Cl)cc2)CC1	-6	8	3	49*	22	-1	32*	53*	10	17
COc1cc(CC(NC(C)=O)C(=O)NC2CCN(C(=O)Nc3ccccc3C)CC2)cc(OC)c1 (configuration not stated)	-9	8	13	-19	1	0	x	x	x	x
C=C(C)COc1ccc(-c2[nH]ncc2-c2ccccc2)c(O)c1	2	-3	-3	60*	20	-5	-1	9	1	12
COc1cccc(NC(=O)c2cc(-c3ccc(C)o3)nc3ccccc23)c1	6	1	-6	55*	7	-2	25*	42	7	5
COc1ccc(-c2csc(NC(=O)C3COc4ccccc4O3)n2)cc1OC (configuration not stated)	18	-15	5	62*	5	-4	29*	40	7	5
C=CCN1C[C@H](COC(=O)c2cccc(C)c2)Oc2cccc(F)c2S1(=O)=O	x	x	x	49*	1	x	38*	50*	7	6
O=C(c1ccc(Cl)cc1)C1CCCN(Cc2cnn(-c3ccccc3)c2)C1 (configuration not stated)	26	-20	-11	-1	12	-7	x	x	x	x
COc1cccc(CNC(=O)[C@H]2CCCN2C(=O)[C@H]2CCCN2C(=O)c2ccc(C)c(C)c2)c1	x	x	x	-18	0	x	x	x	x	x
COc1ccccc1N1CCN(Cc2ccc(-c3ccccc3[N+](=O)[O-])o2)CC1	-8	6	-6	88*	12	-5	28*	55*	8	4
O=C(NCC1CCCO1)C(c1ccc(F)cc1)N(C(=O)Cn1nnc(-c2ccc(F)cc2)n1)c1cccc(O)c1 (configuration not stated)	36*	-9	14	83*	16	0	36*	55*	11	13
